Results reported in ChEMBL document CHEMBL1828624, “Synthesis and antioxidant activity of oxazolyl/thiazolylsulfonylmethyl pyrazoles and isoxazoles” (Eur J Med Chem, 2011).
Active and inactive are the calls of the source.

Legend:
Type in all cases: functional
[1] = system: Radical scavenging activity; assay: Antioxidant activity assessed as DPPH free radical scavenging activity at 100 ug/ml after 30 mins by spectrophotometric analysis relative to control
Method in brief: (§1)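 Compounds in methanol at […] were mixed with 0.004% (w/v) methanolic DPPH. After 30 min at room temperature, absorbance was read at 517 nm against a blank. Percent inhibition was calculated from control (all reagents minus compound) and sample absorbances. Run in triplicate.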

[2] = Antioxidant activity assessed as hydrogen peroxide scavenging activity at 75 ug/ml relative to control
[3] = system: Radical scavenging activity; assay: Antioxidant activity assessed as DPPH free radical scavenging activity after 30 mins by spectrophotometric analysis; method in brief: as §1
[4] = Antioxidant activity assessed as hydrogen peroxide scavenging activity at 100 ug/ml relative to control
[5] = system: Radical scavenging activity; assay: Antioxidant activity assessed as DPPH free radical scavenging activity at 50 ug/ml after 30 mins by spectrophotometric analysis relative to control; method in brief: as §1
[6] = Antioxidant activity assessed as hydrogen peroxide scavenging activity at 50 ug/ml relative to control
[7] = Antioxidant activity assessed as nitric oxide scavenging activity at 75 ug/ml after 150 mins by Griess method relative to control
Method in brief: (§2)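 NO was generated from sodium nitroprusside (10 mM) in phosphate buffer saline (0.2 M, pH 7.4). Compounds were added at […] and incubated 150 min at 25 °C. Percent scavenging was calculated from control (all reagents minus compound) and sample absorbances. Run in triplicate.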

[8] = system: Radical scavenging activity; assay: Antioxidant activity assessed as DPPH free radical scavenging activity at 75 ug/ml after 30 mins by spectrophotometric analysis relative to control; method in brief: as §1
[9] = Antioxidant activity assessed as nitric oxide scavenging activity at 100 ug/ml after 150 mins by Griess method relative to control; method in brief: as §2
[10] = Antioxidant activity assessed as nitric oxide scavenging activity at 50 ug/ml after 150 mins by Griess method relative to control; method in brief: as §2

O=S(=O)(CC1=NCCS1)c1c(-c2ccccc2)noc1-c1ccccc1
inactive: inhibition [1] | Activity [2] | Activity [4] | inhibition [5] | Activity [6] | Activity [7] | inhibition [8] | Activity [9] | Activity [10]
Not Active: IC50 [3]

O=S(=O)(CC1=NCCS1)c1c(-c2ccccc2)nn(-c2ccccc2)c1-c1ccccc1
inactive: inhibition [1] | Activity [2] | Activity [4] | inhibition [5] | Activity [6] | Activity [7] | inhibition [8] | Activity [9] | Activity [10]
Not Active: IC50 [3]

O=S(=O)(CC1=NCCS1)C1C(c2ccc(Cl)cc2)=NOC1c1ccc(Cl)cc1 (stereo not given)
inactive: inhibition [1] | Activity [2] | Activity [4] | inhibition [5] | Activity [6] | Activity [7] | inhibition [8] | Activity [9] | Activity [10]
Not Active: IC50 [3]

O=S(=O)(CC1=NCCS1)c1n[nH]cc1-c1ccc(Cl)cc1
inactive: inhibition [1] | Activity [2] | Activity [4] | inhibition [5] | Activity [6] | Activity [7] | inhibition [8] | Activity [9] | Activity [10]
Not Active: IC50 [3]

O=S(=O)(CC1=NCCS1)C1=NNCC1c1ccccc1 (stereo not given)
Not Active: IC50 [3]
inactive: inhibition [1] | Activity [2] | Activity [4] | inhibition [5] | Activity [6] | Activity [7] | inhibition [8] | Activity [9] | Activity [10]

O=S(=O)(CC1=NCCS1)C1C(c2ccccc2)=NN(c2ccccc2)C1c1ccccc1 (stereo not given)
Not Active: IC50 [3]
inactive: inhibition [1] | Activity [2] | Activity [4] | inhibition [5] | Activity [6] | Activity [7] | inhibition [8] | Activity [9] | Activity [10]

O=S(=O)(CC1=NCCO1)c1n[nH]cc1-c1ccccc1
54.7%: Activity [7]
57.5%: Activity [9]
58.5%: Activity [4]
55.6%: Activity [2]
54.3%: inhibition [8]
60.8%: inhibition [1]
50.1%: inhibition [5]
53.3%: Activity [6]
82.26 mg/L: IC50 [3]
50.6%: Activity [10]

O=S(=O)(CC1=NCCS1)C1C(c2ccccc2)=NOC1c1ccccc1 (stereo not given)
Not Active: IC50 [3]
inactive: inhibition [1] | Activity [2] | Activity [4] | inhibition [5] | Activity [6] | Activity [7] | inhibition [8] | Activity [9] | Activity [10]

COc1ccc(-c2noc(-c3ccc(C)cc3)c2S(=O)(=O)CC2=NCCO2)cc1
75.8%: inhibition [8]
62.76 mg/L: IC50 [3]
72.9%: inhibition [5]
70%: Activity [6]
68.8%: Activity [10]
72%: Activity [2]
79.7%: inhibition [1]
73%: Activity [7]
77.1%: Activity [4]
76.2%: Activity [9]

O=S(=O)(CC1=NCCO1)C1=NNCC1c1ccc(Cl)cc1 (stereo not given)
inactive: inhibition [1] | Activity [2] | Activity [4] | inhibition [5] | Activity [6] | Activity [7] | inhibition [8] | Activity [9] | Activity [10]
Not Active: IC50 [3]

O=S(=O)(CC1=NCCO1)C1=NNCC1c1ccccc1 (stereo not given)
inactive: inhibition [1] | Activity [2] | Activity [4] | inhibition [5] | Activity [6] | Activity [7] | inhibition [8] | Activity [9] | Activity [10]
Not Active: IC50 [3]

O=S(=O)(CC1=NCCS1)c1c(-c2ccc(Cl)cc2)noc1-c1ccc(Cl)cc1
Not Active: IC50 [3]
inactive: inhibition [1] | Activity [2] | Activity [4] | inhibition [5] | Activity [6] | Activity [7] | inhibition [8] | Activity [9] | Activity [10]

O=S(=O)(CC1=NCCS1)C1C(c2ccc(Cl)cc2)=NN(c2ccccc2)C1c1ccc(Cl)cc1 (stereo not given)
Not Active: IC50 [3]
inactive: inhibition [1] | Activity [2] | Activity [4] | inhibition [5] | Activity [6] | Activity [7] | inhibition [8] | Activity [9] | Activity [10]
